Screening data from PubChem.
NR2E3 ag-1: inhibitors of NR2E3-RetCOR corepressor binding, primary screen, NR2E3 agonist project, biochemical, TR-FRET, GST-NR2E3, biotin-RetCOR. Photoreceptor-specific nuclear receptor (Homo sapiens), Q9Y5X4. 1536-well. inhibition of corepressor binding, % at 4.78 µM. 320,000 tested, 0.12% active;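 active means percent inhibition above the cutoff of mean plus 3 SD of all tested compounds, set per screening campaign, cut at about 20% in these data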;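 further: 0% = DMSO wells and 100% = biotin wells as full block of FRET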
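Material: NR2E3–RetCOR corepressor complex | Quantity: 1.35 nM GST-tagged NR2E3 final | Schedule: 5 h at 4 °C | Replication: Singlicate compound wells | Reagent: RetCOR corepressor, biotinylated, 7 nM | Controls: Biotin wells as high control, 0.6% DMSO wells as low control | Signal: TR-FRET, Eu(K)-anti-GST donor, streptavidin-D2 acceptor, ex 340, em 617/671 nm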
NR2E3 ag-2: NR2E3 agonists in two-hybrid cells, primary screen, cell-based, luminescence, CHO-S, Gal4-NCOR/VP16-NR2E3 | Photoreceptor-specific nuclear receptor (Homo sapiens), Q9Y5X4 | AID 602229, 2012 | 360,000 tested, 0.35% active | luciferase | inhibition of corepressor binding, % at 3.98 µM;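 active means inhibition above the mean of all tested compounds plus 3 SD, cut at about 70% in these data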;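 further: 0% = DMSO with NR2E3 transfected cells and 100% = cells lacking NR2E3 construct; higher means lower luciferase signal from less NR2E3 corepressor binding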
Jurkat NFkB inh: inhibitors of induced NF-kB luciferase reporter, primary screen, TCR NF-kB activation inhibitor project, cell-based, luminescence, uHTS | Jurkat, PMA/ionomycin-induced NF-kB luciferase reporter | 330,000 tested, 0.53% active | inhibition, % at 4 µM | AID 435003, 2010; in the data active means inhibition above about 50%
697 NFkB inh: inhibitors of PMA/ionomycin-induced NF-kB reporter, 697 cells, primary screen, B-cell NF-kB inhibitor project, cell-based, luminescence, uHTS. 697 B-cell NF-kB luciferase reporter, 16 h. inhibition, % at 4 µM. 330,000 tested, 0.33% active. AID 435022, 2010; in the data active means inhibition above about 35%
FGF22 binding: binders of human FGF22 protein, primary screen, FGF22 synaptogenesis inhibitor project, biophysical, thermal shift, single point; recombinant FGF22 thermal shift, SYPRO orange fluorescence; percent of sucrose octasulfate shift, DMSO zero; 340,000 tested, 1.5% active; Fibroblast growth factor 22 (Homo sapiens), Q9HCT0; activity (Tm shift, normalised), % at 9.99 µM;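 active means mean Tm shift, scaled 0 neutral to 100 positive control, at about 1.3% or above, every replicate too, limit read from the data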
Target sequence (Q9HCT0 whole entry, looked up): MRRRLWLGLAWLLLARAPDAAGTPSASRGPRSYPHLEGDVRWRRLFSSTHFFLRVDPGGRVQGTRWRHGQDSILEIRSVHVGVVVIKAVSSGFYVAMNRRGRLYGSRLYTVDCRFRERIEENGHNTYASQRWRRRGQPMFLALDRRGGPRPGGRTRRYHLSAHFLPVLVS
miR122 inh: miR-122 Renilla sensor signal increase in Huh7, primary screen, miR-122 inhibitor project, cell-based, single point, plate reader. Huh7 miR-122 Renilla luciferase sensor, 48 h; neutral wells = 0, positive control = 100. 340,000 tested, 0.3% active. AID 602342, 2012. activation (reporter increase), % at 12.5 µM;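 active means mean replicate activation score at least 90 and every replicate individually at or above 90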;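 further: higher luciferase means less miR-122 activity so hits act as miR-122 inhibitors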
* hit, by the source's call; x = not tested or not shown; [ ] = remark or other dose. A selection: hits, their analogues and other compounds. The true share with any hit is near 2.2%.

SMILES	NR2E3 ag-1	NR2E3 ag-2	Jurkat NFkB inh	697 NFkB inh	FGF22 binding	miR122 inh
CS(=O)(=O)N(CC(=O)Nc1cccc(F)c1)c1cccc([N+](=O)[O-])c1	3	0	-9	-22	x	277*
Cc1ccc(-c2ccc3c(c2)O[C@@H](CN(C)C(=O)CC2CC2)[C@H](C)CN([C@H](C)CO)S3(=O)=O)cc1	x	x	x	x	0	-8[16.7 µM]
Cc1ccc(S(=O)(=O)Nc2ccc3c(c2)CC(=O)N([C@@H](C)CO)C[C@@H](C)[C@H](CN(C)S(C)(=O)=O)O3)cc1	x	x	x	x	-1	4[16.7 µM]
O=S(=O)(c1ccc(F)cc1)N1CCN(C(=S)NCc2ccccc2)CC1	1	12	-12	-4	44*	13
Cc1noc(C)c1S(=O)(=O)Nc1ccc2c(c1)C(=O)N([C@@H](C)CO)C[C@@H](C)[C@H](CN(C)C)O2	x	x	x	x	0	1[16.7 µM]
C[C@@H]1CN([C@@H](C)CO)C(=O)c2cc(NC(=O)Cc3ccccc3)ccc2O[C@H]1CN(C)S(=O)(=O)c1ccc(F)cc1	x	x	x	x	0	2[16.7 µM]
CCOc1ccc(NC(=O)CN(C)C(=O)c2cc([N+](=O)[O-])ccc2Sc2ccccc2)cc1OCC	x	-23	x	x	19*	-5
CC(=O)N(C)C[C@H]1Oc2ncc(C#CC3(O)CCCC3)cc2C(=O)N([C@H](C)CO)C[C@H]1C	x	x	x	x	0	9[16.7 µM]
CC(C)(C)NS(=O)(=O)c1ccc(CCC(=O)Nc2ccc3c(c2)OCCO3)cc1	0	0	-16	18	x	2
CN(C)C(=O)c1cccc(-c2ccc3c(c2)[C@@H]2[C@@H](CCN2C(=O)c2ccc(F)cc2)[C@H](CO)N3C)c1	x	x	x	x	0	7[16.7 µM]
CC(=O)Nc1ccc(S(=O)(=O)N2CCN(c3cc(C)ccc3C)CC2)cc1	1	9	13	-12	0	-5
CC(C)(c1cc(Br)c(O)c(Br)c1)c1cc(Br)c(O)c(Br)c1	2	39	-1	22	1.6*	2
Cc1ccc(-c2ccc3c(c2)O[C@H](CN(C)C(=O)C2CC2)[C@@H](C)CN([C@H](C)CO)S3(=O)=O)cc1	x	x	x	x	0	13[16.7 µM]
O=S(=O)(Nc1nc(-c2sccc2Cl)cs1)c1cc(Cl)ccc1Cl	7	99*	-63	-66	x	8
Cc1nc(S/C(=C/c2ccc(OCc3ccc(C(=O)O)cc3)cc2)C(=O)O)n[nH]1	3	1	6	3	1.5*	x
CS(=O)(=O)N(CC(=O)NCC1CCCO1)c1cccc([N+](=O)[O-])c1 (stereo not given)	-2	10	-13	-16	43*	x
Cc1ccc(-c2ccc3c(c2)O[C@@H](CN(C)C(=O)C2CC2)[C@H](C)CN([C@@H](C)CO)S3(=O)=O)cc1	x	x	x	x	0	9[16.7 µM]
C/C=C/c1ccc([C@H]2[C@@H](C#N)N(C(=O)CN3CCOCC3)[C@H]2CO)cc1	x	x	x	x	0	x
CC(C)=CC(=O)OCC(=O)Nc1ccc(SC(F)F)cc1	0	-32	5	26	44*	x
COc1ccc(S(=O)(=O)N(C)C[C@@H]2Oc3ncc(C#CCN(C)C)cc3C(=O)N([C@H](C)CO)C[C@@H]2C)cc1	x	x	x	x	0	-1[16.7 µM]
C[C@H]1CCCCO[C@@H](CN(C)Cc2ccc(C(F)(F)F)cc2)[C@@H](C)CN([C@@H](C)CO)C(=O)c2cc(NC(=O)CCCN(C)C)ccc2O1	x	x	x	x	0	-14[16.7 µM]
C[C@H]1C(=O)N(C)CCN1Cc1cn(C)nc1-c1ccc(Oc2ccccc2)cc1	-1	3	-2	1	44*	-5
CCOC(=O)CC1(C)Sc2ccccc2N1S(=O)(=O)c1ccc(C)cc1 (stereo not given)	x	x	x	x	43*	x
CCc1ccc(NS(=O)(=O)c2ccc(OC)c3ncccc23)cc1	-1	0	14	-30	0	173*
CCOC(=O)Cn1c(C)cc(COC)c(C#N)c1=O	2	5	16	3	43*	x
CCCCCCSc1nnc2[nH]c(=O)cc(N)n12	-2	-5	12	-15	0	x
